Experiment [1] deals with MIA PaCa-2. Briefly: Cytotoxicity against multidrug-resistant human MIAPaCa2 cells assessed as cell viability at 50 uM after 48 hrs by MTT assay. In kind it is functional, cell-based. Summed up: (§1)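 Cells left untreated or incubated at 50 μM for 48 h, with gemcitabine 50 μM as reference. Viability read by MTT.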
A general note: Formazan colour is commonly taken as a measure of viable cells.

For experiment [2], the system named is MIA PaCa-2. Briefly: Cytotoxicity against multidrug-resistant human MIAPaCa2 cells assessed as cell viability after 48 hrs by MTT assay. In kind it is functional, cell-based. Summed up: (§2)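 Cells left untreated or incubated with compound over 50 nM to 200 μM for 48 h. Viability read by MTT. Values are mean SE of three independent experiments, and IC50 is taken from the dose-response curves.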

In experiment [3] the test system is PC-3. The experiment is described as follows: Cytotoxicity against human PC3 cells assessed as cell viability at 50 uM after 48 hrs by MTT assay. It is filed as functional, cell-based. Summed up:
as §1

The test system of experiment [4] is MIA PaCa-2. The experiment is described as follows: Induction of apoptosis in multidrug-resistant human MIAPaCa2 cells assessed as late apoptotic cells after 48 hrs using AnnexinV-FITC conjugated 7- AAD staining by flow cytometry (reference value: 0.21%). In kind it is functional. (In general: A flow cytometer gives signals particle by particle.)
Experiment [5] concerns PC-3. The experiment is described as follows: Cytotoxicity against human PC3 cells assessed as cell viability after 48 hrs by MTT assay. It is filed as functional, cell-based. Summed up: as §2
For experiment [6], the system named is MCF7. The experiment is described as follows: Cytotoxicity against human MCF7 cells assessed as cell viability at 50 uM after 48 hrs by MTT assay. In kind it is functional, cell-based. Summed up:
as §1

Experiment [7] concerns the target T1, Toll-like receptor 7 (Mus musculus) (UniProt P58681).
T1 sequence (whole entry): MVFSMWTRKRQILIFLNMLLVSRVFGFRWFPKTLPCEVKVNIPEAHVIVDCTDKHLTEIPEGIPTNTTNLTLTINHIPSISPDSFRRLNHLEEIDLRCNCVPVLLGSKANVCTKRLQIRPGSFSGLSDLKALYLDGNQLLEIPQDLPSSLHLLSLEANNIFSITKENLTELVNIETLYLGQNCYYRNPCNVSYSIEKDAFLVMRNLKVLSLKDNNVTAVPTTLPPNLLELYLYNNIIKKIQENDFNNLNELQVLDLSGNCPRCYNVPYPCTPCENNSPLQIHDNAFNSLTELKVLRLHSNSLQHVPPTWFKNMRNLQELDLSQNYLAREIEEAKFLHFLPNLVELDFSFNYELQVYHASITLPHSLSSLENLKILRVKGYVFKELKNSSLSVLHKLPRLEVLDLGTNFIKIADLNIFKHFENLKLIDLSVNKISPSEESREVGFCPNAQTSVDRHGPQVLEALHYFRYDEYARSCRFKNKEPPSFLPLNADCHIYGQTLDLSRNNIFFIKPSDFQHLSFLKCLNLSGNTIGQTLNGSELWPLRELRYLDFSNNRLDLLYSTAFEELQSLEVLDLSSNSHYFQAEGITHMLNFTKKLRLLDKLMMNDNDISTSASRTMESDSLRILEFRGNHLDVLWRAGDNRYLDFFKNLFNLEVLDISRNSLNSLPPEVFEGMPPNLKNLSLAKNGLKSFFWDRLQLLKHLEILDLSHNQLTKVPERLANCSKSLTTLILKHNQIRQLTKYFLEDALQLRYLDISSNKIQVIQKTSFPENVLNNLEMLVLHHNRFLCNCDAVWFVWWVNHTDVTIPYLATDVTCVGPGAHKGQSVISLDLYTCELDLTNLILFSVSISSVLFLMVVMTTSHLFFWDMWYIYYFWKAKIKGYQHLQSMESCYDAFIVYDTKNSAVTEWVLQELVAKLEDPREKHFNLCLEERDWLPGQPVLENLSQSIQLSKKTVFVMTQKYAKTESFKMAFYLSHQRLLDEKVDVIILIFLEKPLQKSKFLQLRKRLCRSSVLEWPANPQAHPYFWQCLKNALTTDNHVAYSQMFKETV
Briefly: Activation of TLR7 in C57BL/6 mouse bone marrow dendritic cells assessed as increase of IL6 production after 24 hrs by ELISA. It is filed as cell-based. The essentials:
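Bone marrow dendritic cells from wild-type mice, left untreated or stimulated with two doses for 24 h. IL-6 in culture supernatants measured by ELISA. Mean SD of four mice per group.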
A general note: ELISA stands for enzyme-linked immunosorbent assay.

Experiment [8] relates to Dendritic cell. Briefly: Immunostimulatory activity against TLR3-deficient C57BL/6 mouse bone marrow dendritic cells assessed as increase in IL-12p40 level at 3 to 10 uM after 24 hrs by ELISA. In kind it is functional, cell-based. The essentials:
(§3)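 Bone marrow dendritic cells from wild-type, TLR3−/−, TLR7−/− and TLR9−/− mice, left untreated or stimulated with different doses for 24 h. IL-12p40 protein in culture supernatants measured by ELISA.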

The test system of experiment [9] is Capan-2. Briefly: Cytotoxicity against human Capan2 cells assessed as cell viability at 50 uM after 48 hrs by MTT assay. It is filed as functional, cell-based. Summed up: as §1
Experiment [10] deals with Dendritic cell. The experiment is described as follows: Immunostimulatory activity against wild type C57BL/6 mouse bone marrow dendritic cells assessed as increase in IL-12p40 level at 3 to 10 uM after 24 hrs by ELISA. In kind it is functional, cell-based. Summed up:
as §3

In experiment [11] the test system is MIA PaCa-2. The experiment is described as follows: Induction of apoptosis in multidrug-resistant human MIAPaCa2 cells assessed as early apoptotic cells after 48 hrs using AnnexinV-FITC conjugated 7- AAD staining by flow cytometry (reference value: 2.54%). In kind it is functional.
The test system of experiment [12] is MIA PaCa-2. Briefly: Induction of apoptosis in multidrug-resistant human MIAPaCa2 cells assessed as necrotic cells after 48 hrs using AnnexinV-FITC conjugated 7- AAD staining by flow cytometry (reference value: 0.17%). It is filed as functional.
In experiment [13] the test system is Capan-2. The experiment is described as follows: Cytotoxicity against human Capan2 cells assessed as cell viability after 48 hrs by MTT assay. It is filed as functional, cell-based. The essentials:
as §2

Experiment [14] relates to MIA PaCa-2. The experiment is described as follows: Cell cycle arrest in multidrug-resistant human MIAPaCa2 cells assessed as accumulation at sub-G0/G1 phase after 48 hrs by propidium iodide staining based FACS flow cytometry (reference value: 1.17%). In kind it is functional.
For experiment [15], the system named is PANC-1. The experiment is described as follows: Cytotoxicity against human PANC1 cells assessed as cell viability at 50 uM after 48 hrs by MTT assay. It is filed as functional, cell-based. Summed up: as §1
Experiment [16] concerns Dendritic cell. Briefly: Immunostimulatory activity against TLR9-deficient C57BL/6 mouse bone marrow dendritic cells assessed as increase in IL-12p40 level at 3 to 10 uM after 24 hrs by ELISA. In kind it is functional, cell-based. Summed up: as §3
The subject of experiment [17] is HeLa. Briefly: Cytotoxicity against human HeLa cells assessed as cell viability after 48 hrs by MTT assay. It is filed as functional, cell-based. Summed up:
as §2

In experiment [18] the test system is Dendritic cell. Briefly: Immunostimulatory activity against TLR7-deficient C57BL/6 mouse bone marrow dendritic cells assessed as increase in IL-12p40 level at 10 uM after 24 hrs by ELISA. In kind it is functional, cell-based. The essentials: as §3
Experiment [19] relates to MIA PaCa-2. Briefly: Induction of apoptosis in multidrug-resistant human MIAPaCa2 cells assessed as increase in DNA/histone nucleosome release after 48 hrs by ELISA relative to control. It is filed as functional. Summed up:
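MiaPaCa-2 cells treated 48 h, with untreated and gemcitabine references. Cytoplasmic DNA/histone nucleosome release detected by ELISA and compared with untreated cells. Run in triplicate.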

Experiment [20] deals with MIA PaCa-2. Briefly: Induction of apoptosis in multidrug-resistant human MIAPaCa2 cells assessed as increase in caspase-3/7 activity after 48 hrs by caspase-Glo 3/7 assay. In kind it is functional, cell-based. Summed up: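 MiaPaCa-2 cells treated 48 h, with untreated and gemcitabine references. Caspase-3/7 activity measured. Run in triplicate.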
Experiment [21] concerns PANC-1. The experiment is described as follows: Cytotoxicity against human PANC1 cells assessed as cell viability after 48 hrs by MTT assay. In kind it is functional, cell-based. Summed up: as §2
Experiment [22] has as its system MCF7. Briefly: Cytotoxicity against human MCF7 cells assessed as cell viability after 48 hrs by MTT assay. In kind it is functional, cell-based. The essentials:
as §2

Experiment [23] has as its system HeLa. The experiment is described as follows: Cytotoxicity against human HeLa cells assessed as cell viability at 50 uM after 48 hrs by MTT assay. In kind it is functional, cell-based. Summed up: as §1

Data on twelve compounds can be found in ChEMBL document CHEMBL2146475, “A novel bitriazolyl acyclonucleoside endowed with dual antiproliferative and immunomodulatory activity” (J Med Chem, 2012).

Calls of active or inactive are those of the source. No cut-off for these calls is given here.

In the case of `COC(=O)c1nc(Nc2ccc3ccc4cccc5ccc2c3c45)n(COCCOC(C)=O)n1`, the outcome in experiment [1] was inactive.

Regarding `NC(=O)c1nc(-c2cn(Cc3ccc4ccc5cccc6ccc3c4c56)nn2)n(COCCO)n1`, the outcome in experiment [2] was Active.

For `COC(=O)c1nc(C#Cc2ccc3ccc4cccc5ccc2c3c45)n(COCCOC(C)=O)n1`, the result in experiment [1] was inactive.

Turning to `COC(=O)c1nc(CCc2ccc3ccc4cccc5ccc2c3c45)n(COCCOC(C)=O)n1`, the outcome in experiment [1] was inactive.

Consider `COC(=O)c1nc(-c2cn(Cc3ccc4cc5ccccc5cc4c3)nn2)n(COCCOC(C)=O)n1`, for which, in experiment [1], the result was inactive.

On to `COC(=O)c1nc(-c2cn(Cc3ccc4ccc5cccc6ccc3c4c56)nn2)n(COCCOC(C)=O)n1`, for which the result in [3], in experiment [6], in experiment [8], in experiment [9], in experiment [10] and in experiment [15] was Active. Also, the result in experiment [16], in experiment [1], in experiment [20] and in [23] was Active. In addition, the Activity in experiment [4] is 22.44%; in experiment [5], “Dose-dependent effect”; in experiment [7] it was “Dose-dependent effect”; in [2], “Dose-dependent effect”; in experiment [11], 28.48%; in [12], 0.41%. For the same compound, the Activity result in experiment [13] was “Dose-dependent effect”; in experiment [14], 36.9%; in experiment [17], “Dose-dependent effect”; in [21], “Dose-dependent effect”; in experiment [22], “Dose-dependent effect”. The IC50 was ≤ 10 µM in experiment [5] (PC-3, 48 h); ≤ 10 µM in experiment [2] (MIA PaCa-2, 48 h); ≤ 10 µM in experiment [13] (Capan-2, 48 h); ≤ 10 µM in experiment [17]; ≤ 10 µM in [21] (PANC-1, 48 h); ≤ 10 µM in [22] (MCF7, 48 h). In addition, in experiment [18], the outcome was inactive. In addition, in [19], the “fold change (FC)” value came out at 15.

On to `COC(=O)c1nc(-c2cn(Cc3ccc4ccccc4c3)nn2)n(COCCOC(C)=O)n1`, for which, in [1], the result was inactive.

In the case of `COC(=O)c1nc(-c2cn(-c3ccc4ccc5cccc6ccc3c4c56)nn2)n(COCCOC(C)=O)n1`, the result in experiment [1] was inactive.

Regarding `COC(=O)c1nc(-c2cn(Cc3ccc4ccc5cccc6ccc3c4c56)nn2)n([C@@H]2O[C@H](COC(C)=O)[C@@H](OC(C)=O)[C@H]2OC(C)=O)n1`, the result in experiment [2] was inactive.

As to `COC(=O)c1nc(-c2cn(Cc3ccc4ccc5cccc6ccc3c4c56)nn2)nn1COCCOC(C)=O`, the outcome in experiment [1] was inactive.

`COC(=O)c1nc(-c2cn(Cc3ccccc3)nn2)n(COCCOC(C)=O)n1`: the result in experiment [1] was inactive.

With `Nc1ccn([C@@H]2O[C@H](CO)[C@@H](O)C2(F)F)c(=O)n1` [GEMCITABINE], the Activity in experiment [4] stood at 0.86%; in [11], 10.47%; in experiment [12], 0.35%; in [14], 7.9%. In addition, the outcome in experiment [19] and in experiment [20] was Active.

A word on the IC50: it is the point on the concentration scale where inhibition reaches its midpoint.
